Assays:
[1] = Area under the plasma concentration was determined in fasted Beagle dogs after peroral administration of 100 mg/kg; assay type: ADME, organism-based, Canis lupus familiaris; set-up: dose 100 mg/kg, route oral; conditions: dog, po
Method in brief: (§1)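 Fasted beagle dogs dosed orally; plasma (0.2 mL) deproteinized with acetonitrile containing 1% methanesulfonic acid at 5 °C, centrifuged 10 min at 3000 rpm at 5 °C, analyzed by HPLC with n-propyl or iso-amyl 4-hydroxybenzoate as internal standard.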

[2] = Area under the plasma concentration was determined in fasted Beagle dogs after peroral administration of 20 mg/kg; assay type: ADME, organism-based, Canis lupus familiaris; set-up: dose 20 mg/kg, route oral; conditions: dog, po; method in brief: as §1
[3] = Half-life in rat plasma.; assay type: ADME, organism-based
Method in brief: (§2)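 Compound in MeOH (1 mg/mL stock) incubated with rat or dog plasma, liver homogenate or small intestine homogenate at 37 °C for 120 min; aliquots taken at regular intervals into acetonitrile with 1% methanesulfonic acid at 5 °C, centrifuged 10 000 rpm 1 min, analyzed by HPLC to give hydrolysis half-life (min) and products.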

[4] = Half-life in rat liver homogenate.; assay type: ADME, organism-based; method in brief: as §2
[5] = Half-life in dog liver homogenate.; assay type: ADME, organism-based, Canis lupus familiaris; method in brief: as §2
[6] = Half-life in dog plasma.; assay type: ADME, organism-based, Canis lupus familiaris; method in brief: as §2
[7] = Half-life in dog small intestine homogenate.; assay type: ADME, organism-based, Canis lupus familiaris; method in brief: as §2
[8] = target: Chymotrypsinogen A (Bos taurus, UniProt P00766); test: Concentration required to inhibit enzymatic cleavage of the chromogenic substrate (Suc-Ala-Ala-Pro-Phe-pNA) for chymotrypsin in vitro.
[9] = target: T1, Neutrophil elastase (Homo sapiens, UniProt P08246); test: Concentration required to inhibit enzymatic cleavage of the chromogenic substrate (MeO-Suc-Ala-Ala-Pro-Val-pNA) for sputum elastase in vitro.
T1 sequence (P08246 whole entry): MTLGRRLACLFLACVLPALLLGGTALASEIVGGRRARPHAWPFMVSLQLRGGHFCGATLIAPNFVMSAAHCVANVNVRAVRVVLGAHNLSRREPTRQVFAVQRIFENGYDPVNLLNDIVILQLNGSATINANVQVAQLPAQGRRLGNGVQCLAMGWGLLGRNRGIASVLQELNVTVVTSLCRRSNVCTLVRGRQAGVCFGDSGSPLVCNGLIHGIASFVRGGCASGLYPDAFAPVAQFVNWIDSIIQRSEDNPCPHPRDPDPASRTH

[10] = target: Plasma kallikrein (Homo sapiens, UniProt P03952); test: Concentration required to inhibit enzymatic cleavage of the chromogenic substrate (H-D-Pro-Phe-Arg-pNA) for plasma kallikrein in vitro.
[11] = target: Kallikrein-1 (Homo sapiens, UniProt P06870); test: Concentration required to inhibit enzymatic cleavage of the chromogenic substrate (H-D-Val-Leu-Arg-pNA) for pancreatic kallikrein in vitro.
[12] = target: Plasminogen (Rattus norvegicus, UniProt Q01177); test: Concentration required to inhibit enzymatic cleavage of the chromogenic substrate (H-D-Val-Leu-Lys-pNA) for plasmin in vitro.
[13] = Concentration required to inhibit enzymatic cleavage of the chromogenic substrate (Suc-Ala-Ala-Ala-AMC) for pancreatic elastase in vitro.; set-up: species or system Homo sapiens
[14] = target: Prothrombin (Homo sapiens, UniProt P00734); test: Concentration required to inhibit enzymatic cleavage of the chromogenic substrate (H-D-Phe-Pip-Arg-pNA) thrombin in vitro.
[15] = target: Serine protease 1 (Homo sapiens, UniProt P07477); test: Concentration required to inhibit enzymatic cleavage of the chromogenic substrate (Boc-Phe-Ser-Arg-AMC) for trypsin in vitro.
[16] = Half-life in rat small intestine homogenate.; assay type: ADME, organism-based; method in brief: as §2
[17] = target: T2, Cathepsin G (Homo sapiens, UniProt P08311); test: Concentration required to inhibit enzymatic cleavage of the chromogenic substrate (MeO-Suc-Ala-Ala-Pro-Met-pNA) for cathepsin G in vitro.
T2 sequence (P08311 whole entry): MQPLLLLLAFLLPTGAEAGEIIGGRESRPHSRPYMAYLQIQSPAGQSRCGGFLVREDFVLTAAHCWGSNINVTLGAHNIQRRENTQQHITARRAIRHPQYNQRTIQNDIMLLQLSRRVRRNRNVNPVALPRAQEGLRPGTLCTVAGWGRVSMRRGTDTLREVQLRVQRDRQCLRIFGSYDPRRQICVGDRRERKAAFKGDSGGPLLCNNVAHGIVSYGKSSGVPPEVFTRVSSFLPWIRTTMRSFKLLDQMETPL

Sequence of Plasma kallikrein (P03952 whole entry, looked up): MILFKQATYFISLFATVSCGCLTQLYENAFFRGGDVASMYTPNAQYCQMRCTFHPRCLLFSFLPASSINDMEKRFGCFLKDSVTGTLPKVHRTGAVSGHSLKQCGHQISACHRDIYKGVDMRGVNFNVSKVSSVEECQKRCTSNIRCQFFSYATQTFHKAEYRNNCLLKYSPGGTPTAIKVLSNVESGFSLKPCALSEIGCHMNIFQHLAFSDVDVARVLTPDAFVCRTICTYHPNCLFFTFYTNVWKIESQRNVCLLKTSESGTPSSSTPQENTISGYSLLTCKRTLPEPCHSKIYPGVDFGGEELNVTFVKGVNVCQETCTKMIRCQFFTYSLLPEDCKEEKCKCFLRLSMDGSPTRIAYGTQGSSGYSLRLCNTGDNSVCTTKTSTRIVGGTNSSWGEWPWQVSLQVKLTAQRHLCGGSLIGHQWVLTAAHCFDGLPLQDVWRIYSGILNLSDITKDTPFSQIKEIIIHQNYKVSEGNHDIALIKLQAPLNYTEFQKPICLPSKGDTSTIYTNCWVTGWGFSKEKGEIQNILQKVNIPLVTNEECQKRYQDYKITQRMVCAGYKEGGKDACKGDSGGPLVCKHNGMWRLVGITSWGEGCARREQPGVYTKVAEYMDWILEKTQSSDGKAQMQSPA
Sequence of Serine protease 1 (P07477 whole entry): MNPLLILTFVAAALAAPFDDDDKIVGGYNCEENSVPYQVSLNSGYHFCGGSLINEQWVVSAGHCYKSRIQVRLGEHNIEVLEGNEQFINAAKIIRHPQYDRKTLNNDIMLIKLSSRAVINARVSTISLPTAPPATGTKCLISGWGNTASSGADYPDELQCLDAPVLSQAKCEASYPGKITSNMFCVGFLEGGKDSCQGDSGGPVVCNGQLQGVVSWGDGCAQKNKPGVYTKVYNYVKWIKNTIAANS
Sequence of Kallikrein-1 (P06870 whole entry): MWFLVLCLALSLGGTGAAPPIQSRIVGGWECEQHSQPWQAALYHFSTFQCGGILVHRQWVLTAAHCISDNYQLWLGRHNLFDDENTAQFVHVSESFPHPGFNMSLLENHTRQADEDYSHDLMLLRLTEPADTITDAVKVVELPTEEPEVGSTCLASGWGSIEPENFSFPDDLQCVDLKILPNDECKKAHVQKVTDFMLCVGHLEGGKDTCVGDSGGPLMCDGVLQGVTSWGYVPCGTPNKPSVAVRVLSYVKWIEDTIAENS
Sequence of Plasminogen (Q01177 97-581 limits assumed): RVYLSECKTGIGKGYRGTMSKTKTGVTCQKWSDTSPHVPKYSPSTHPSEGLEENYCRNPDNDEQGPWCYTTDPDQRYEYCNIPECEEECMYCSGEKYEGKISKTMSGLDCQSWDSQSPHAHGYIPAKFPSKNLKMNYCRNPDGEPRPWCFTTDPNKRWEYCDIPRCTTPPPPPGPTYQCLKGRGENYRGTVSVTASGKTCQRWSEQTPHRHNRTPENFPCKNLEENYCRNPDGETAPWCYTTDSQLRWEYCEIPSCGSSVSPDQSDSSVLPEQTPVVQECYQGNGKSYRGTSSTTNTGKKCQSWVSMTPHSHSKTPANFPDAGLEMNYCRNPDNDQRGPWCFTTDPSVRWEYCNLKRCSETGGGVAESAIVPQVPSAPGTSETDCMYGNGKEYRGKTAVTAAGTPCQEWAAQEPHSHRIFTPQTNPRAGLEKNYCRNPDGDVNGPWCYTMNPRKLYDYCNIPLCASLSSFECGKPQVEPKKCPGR
Sequence of Plasminogen (Q01177 582-812 limits assumed): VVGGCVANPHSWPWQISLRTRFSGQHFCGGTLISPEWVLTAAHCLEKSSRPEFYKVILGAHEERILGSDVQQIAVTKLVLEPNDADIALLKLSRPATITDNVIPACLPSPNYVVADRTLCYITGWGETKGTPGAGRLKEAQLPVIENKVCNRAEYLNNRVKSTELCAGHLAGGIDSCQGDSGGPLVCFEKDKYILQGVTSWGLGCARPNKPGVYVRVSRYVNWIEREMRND

| AUC [1] [ng·h/mL] | AUC [2] [ng·h/mL] | half-life [3] [min] | half-life [4] [min] | half-life [5] [min] | half-life [6] [min] | half-life [7] [min] | IC50 [8] [µM] | IC50 [9] [µM] | IC50 [10] [µM] | IC50 [11] [µM] | IC50 [12] [µM] | IC50 [13] [µM] | IC50 [14] [µM] | IC50 [15] [µM] | half-life [16] [min] | IC50 [17] [µM] | Structure (SMILES) |
| --- | --- | --- | --- | --- | --- | --- | --- | --- | --- | --- | --- | --- | --- | --- | --- | --- | --- |
| 27000 | 5230 | > 60 | > 60 | > 60 | 15 | > 60 | > 100 | > 100 | 0.0965 | > 100 | 1.83 | > 100 | 35 | 0.00413 | > 60 | > 100 | C=CCN(CC(=O)O)C(=O)/C(C)=C/c1ccc(C(=O)Oc2ccc(C(=N)N)cc2)cc1.CS(=O)(=O)O |
|  |  |  |  |  |  |  | > 100 | > 100 | 2.32 | > 100 | 12.5 | > 100 | 108 | 0.055 |  | > 100 | N=C(N)Nc1ccc(C(=O)Oc2ccc(CC(=O)O)cc2)cc1 |
|  | 1820 |  |  |  |  |  | > 100 | > 100 | 1.48 | 34.1 | 2.62 | > 100 |  | 0.0506 |  | > 100 | CN(C)C(=O)COC(=O)Cc1ccc(OC(=O)c2ccc(NC(=N)N)cc2)cc1.CS(=O)(=O)O [CAMOSTAT MESILATE] |
|  |  | < 1 | < 1 | < 1 | 25 | > 60 | > 100 | > 100 | 0.19 | 15.7 | 0.873 | > 100 | 3.66 | 0.0112 | 11 | > 100 | C=CCN(CC(=O)OCC)C(=O)/C(C)=C/c1ccc(C(=O)Oc2ccc(C(=N)N)cc2)cc1.CS(=O)(=O)O |
